Measured values taken from the RNAGym collection of RNA variant scans (doi:10.1126/science.aae0568).
Variants at the floor of the assay were thinned out.

B1: tRNA (parent)
chain: GUUCCGUUGGCGUAAUGGUAACGCGUCUCCCUCCUAAGGAGAAGACUGCGGGUUCGAGUCCCGUACGGAACG

Variants of: B1
Test: yeast fitness relative to wild type (ratio to wild type); higher = fitter; tRNA-Arg(CCU), competitive growth, 37 C, YPD
Outline: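 Changes in genotype frequencies gave Darwinian fitness relative to wild type. Frequencies were read by 100-nucleotide paired-end sequencing of gene amplicons before and after pooled Saccharomyces cerevisiae strains, carrying tRNA-Arg(CCU) gene variants at the native locus, were competed in YPD at 37°C for 24 hours in six replicates. A genotype was kept only with ≥ 100 starting reads, and estimates < 0.5 were set to 0.5.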

Going from A40G C66A to G41C A43G U54A, the yeast fitness falls from 0.694 to 0.564.

Compared with A40G G63A, G41A A42U U59G is lower in yeast fitness: 0.819 for the first, at most 0.5 for the second.

Going from A40G G48A C66U to G41C U59A C61A C66U G68C, the yeast fitness falls from 0.769 to at most 0.5.

Compared with A42C A65G, A42C A65U is lower in yeast fitness: 0.922 for the first, 0.784 for the second.

First: A42C A65C
Second: G41C A42G
The yeast fitness of the first is higher: 0.942 for the first, 0.804 for the second.

First: G41A U47C C61G C62U
Second: A42C A43G G63A
The yeast fitness of the first is lower: at most 0.5 for the first, 0.599 for the second.

A42G A43U G44C A65C and A40G G52A U54G C61U cannot be ordered by yeast fitness: at most 0.5 for the first, at most 0.5 for the second.

Going from A42C U64C A70U to A40U G48C C55U C61G, the yeast fitness falls from 1.12 to 0.522.

First: A40G U47A
Second: A40G U47C
The yeast fitness of the first is higher: 0.848 for the first, 0.788 for the second.

Compared with A40G U47G, A40U C55A G56C is lower in yeast fitness: 0.595 for the first, at most 0.5 for the second.

First: G41A A43C C66U
Second: G41C G58A
The yeast fitness of the first is lower: 0.517 for the first, 0.948 for the second.

Going from G41C G58C to G41C G56A A65G C66U, the yeast fitness falls from 0.762 to at most 0.5.

Going from A40U A69U to A40U A69C, the yeast fitness falls from 1.04 to 0.851.

First: G41C U54C
Second: G41C U54G
The yeast fitness of the first is higher: 0.889 for the first, at most 0.5 for the second.

Going from G41A U47A G48C to A40G C46A C61U, the yeast fitness rises from 0.6 to 0.782.

First: G41C A45U G67C
Second: A40G C62A A70C
The yeast fitness of the first is higher: 0.607 for the first, 0.595 for the second.

Compared with G41C C61U G67A, G41C C46A C62G is higher in yeast fitness: at most 0.5 for the first, 0.551 for the second.

A42C G48C C49A and G41A G51A C60G A65G cannot be ordered by yeast fitness: at most 0.5 for the first, at most 0.5 for the second.

First: G41A U59G
Second: G41A U59A
The yeast fitness of the first is lower: 0.822 for the first, 0.826 for the second.

First: A42C G50A
Second: A42C G50U
The yeast fitness of the first is lower: 0.745 for the first, 0.781 for the second.

Going from A42G A43G C49U to A42G A43G, the yeast fitness rises from 0.556 to 0.766.

Compared with G41A C60G A65G, A42C U47C is higher in yeast fitness: 0.62 for the first, 1.09 for the second.

First: A40G U47A C66G
Second: A40U G52A
The yeast fitness of the first is higher: 0.705 for the first, 0.704 for the second.

Compared with A42C G56C, A40U G48A is higher in yeast fitness: 0.649 for the first, 0.826 for the second.

Going from A40G G44A to A42C G50C G56A, the yeast fitness falls from 0.717 to at most 0.5.

First: G41A G63C C66A
Second: A42G A57C C61G
The yeast fitness of the first is lower: at most 0.5 for the first, 0.708 for the second.

Compared with A42C G68C A69U, G41C C61U is higher in yeast fitness: at most 0.5 for the first, 0.857 for the second.

Going from G41C C61A to A42C G52A G56C, the yeast fitness falls from 0.593 to at most 0.5.

First: G41U G52C
Second: A40U U54A A70U
The yeast fitness of the first is higher: 0.584 for the first, 0.548 for the second.

Going from G41A G68C to G41A G58C, the yeast fitness rises from 0.775 to 0.929.

First: A40G G58C
Second: A40G G58A
The yeast fitness of the first is higher: 1.05 for the first, 0.857 for the second.

Compared with G41A U47C U53A, A40G C46A G67A is higher in yeast fitness: at most 0.5 for the first, 0.563 for the second.

Compared with A42C C62G A65C, G41A A43G C60G A65G is higher in yeast fitness: 0.544 for the first, 0.571 for the second.

First: G41A C49A C66A
Second: A40G C62G
The yeast fitness of the first is lower: at most 0.5 for the first, 0.719 for the second.

First: G41A A69U
Second: G41A A69C
The yeast fitness of the first is higher: 0.914 for the first, 0.801 for the second.

Compared with G41U G51C, A42C C46U is higher in yeast fitness: 0.565 for the first, 0.969 for the second.

First: A42C A69C
Second: A42C C55A U59C
The yeast fitness of the first is higher: 0.939 for the first, 0.661 for the second.

Compared with A42C G52A, A40G C61G U64C is lower in yeast fitness: 0.676 for the first, at most 0.5 for the second.

First: A40U G63C U64C
Second: A40G G44A G63C
The yeast fitness of the first is higher: 0.53 for the first, at most 0.5 for the second.

Compared with A42C A43C A65G, A40U A43G C60G is lower in yeast fitness: 1.09 for the first, at most 0.5 for the second.

Compared with A40G U53C, G41C C55G is lower in yeast fitness: 0.827 for the first, 0.621 for the second.

First: G41C C62U
Second: A40U C61A
The yeast fitness of the first is higher: 0.802 for the first, 0.76 for the second.

Going from A40U A42U A65C to G41A U47G, the yeast fitness falls from 0.747 to 0.655.

First: A42C C60G
Second: A42C C60A
The yeast fitness of the first is lower: 0.608 for the first, 0.672 for the second.

First: A40G G52A A65U
Second: G41A A42C G50C
The yeast fitness of the first is lower: at most 0.5 for the first, 0.622 for the second.

First: A42C C62G
Second: G41A G63A A70C
The yeast fitness of the first is lower: 0.704 for the first, 0.753 for the second.

Going from A40U G41A to G41C C62A G68C, the yeast fitness falls from 0.71 to at most 0.5.

Compared with A40U G68C, A42C A57U C61U is lower in yeast fitness: 0.741 for the first, at most 0.5 for the second.

Compared with A40G G51C U59A C61A A69U, G41C A65G is higher in yeast fitness: at most 0.5 for the first, 0.905 for the second.

Going from G41C A65U to G41C G63A, the yeast fitness falls from 0.858 to 0.852.

Compared with G41C G63C, A42C U59C is higher in yeast fitness: 0.727 for the first, 0.901 for the second.

First: A42C C62G G67C
Second: A40G G50C A57C G58C
The yeast fitness of the first is lower: at most 0.5 for the first, 0.636 for the second.

Compared with G41A C49A G50C G68C, G41A A45U is higher in yeast fitness: at most 0.5 for the first, 1.01 for the second.

First: A40U U47C C66A
Second: A42G A43C A69G
The yeast fitness of the first is lower: 0.611 for the first, 0.835 for the second.

First: A42C G50C C66U
Second: G41A G52A
The yeast fitness of the first is lower: 0.534 for the first, 0.79 for the second.

Going from G41A G52C to A40U A42C C55U, the yeast fitness falls from 0.542 to at most 0.5.

Compared with G41A C49G A65G, G41C A45G is higher in yeast fitness: 0.546 for the first, 0.778 for the second.

Going from G41C A45U to A42G A65C, the yeast fitness falls from 0.778 to 0.755.

Compared with A42G A65U, A40U U59G is higher in yeast fitness: 0.689 for the first, 0.815 for the second.

Compared with A40U U59C, G41U C66U is lower in yeast fitness: 0.913 for the first, 0.845 for the second.

Compared with G41C G50A, G41C G50C is lower in yeast fitness: 0.703 for the first, 0.695 for the second.

First: A40G U53A C55G
Second: A42C C55U C62U
The yeast fitness of the first is lower: at most 0.5 for the first, 0.509 for the second.

First: G41C C55U G67C
Second: A40G C55G
The yeast fitness of the first is lower: at most 0.5 for the first, 0.621 for the second.

First: A40G C55A
Second: A40U A65C
The yeast fitness of the first is lower: 0.626 for the first, 0.652 for the second.

Compared with A40U A65U, A42G A45G A65U is lower in yeast fitness: 0.868 for the first, 0.635 for the second.

Compared with A40U G44A C61A, A42C U53A is higher in yeast fitness: 0.511 for the first, 0.626 for the second.

A40U C55U G68A and A40U C55A A57U cannot be ordered by yeast fitness: at most 0.5 for the first, at most 0.5 for the second.

First: A40U G48C C49U
Second: A40G G51C
The yeast fitness of the first is lower: 0.586 for the first, 0.664 for the second.

Going from A40G U59C C60A U64A to A40G U54A, the yeast fitness rises from at most 0.5 to 0.551.

Compared with A40G U54C, A40G C55U A65C is lower in yeast fitness: 0.955 for the first, 0.525 for the second.

First: A42C G68C
Second: G41A C60A U64A
The yeast fitness of the first is higher: 0.657 for the first, at most 0.5 for the second.

First: G41A A70G
Second: A40U A42C G44A G51A
The yeast fitness of the first is higher: 0.924 for the first, at most 0.5 for the second.

Going from G41A to G41C, the yeast fitness falls from 1 to 0.967.

Going from G41U to G41U A69U, the yeast fitness falls from 0.988 to 0.845.

First: G41A C60G C62A A65G
Second: A42C U64C
The yeast fitness of the first is lower: at most 0.5 for the first, 0.882 for the second.

Going from A42G A45C to A42G A43C A70U, the yeast fitness falls from 0.856 to 0.745.

Going from A42C G44A U53A to G41A U53C, the yeast fitness rises from at most 0.5 to 0.626.

Compared with A42C A43C A69U, A40U G48C G63A is lower in yeast fitness: 0.819 for the first, 0.602 for the second.

First: A40U A43G
Second: A40U A43C
The yeast fitness of the first is lower: 0.788 for the first, 1 for the second.

Going from A40U A43U to A42C A43G C55G G68C, the yeast fitness falls from 1.11 to at most 0.5.

First: A40G C49U G67A
Second: A40G C46A C62U
The yeast fitness of the first is lower: at most 0.5 for the first, 0.734 for the second.

First: A42G A43G A45U
Second: A40U G58A
The yeast fitness of the first is lower: 0.722 for the first, 0.92 for the second.

Compared with A42C C62A C66G, A40U C55G is higher in yeast fitness: at most 0.5 for the first, 0.664 for the second.

Work on A40U C55U yielded a yeast fitness of 0.795.
